# In ChEMBL document CHEMBL2331269, “Design and synthesis of amphiphilic xanthone-based, membrane-targeting antimicrobials with improved membrane selectivity” (J Med Chem, 2013):
# Active and inactive are the calls of the source. No cut-off for these calls is given here.
# What was measured:
# Staphylococcus aureus [1] = assay: Antibacterial activity against vancomycin-intermediate resistant Staphylococcus aureus 10:DB6506 after 20 to 22 hrs by CLSI broth macro-dilution method; type: functional
# Staphylococcus aureus [2] = assay: Antibacterial activity against methicillin-resistant Staphylococcus aureus DR42412 obtained from sputum isolate after 20 to 22 hrs by CLSI broth macro-dilution method; type: functional
# Staphylococcus aureus [3] = assay: Antibacterial activity against methicillin-resistant Staphylococcus aureus DB57964/04 after 20 to 22 hrs by CLSI broth macro-dilution method; type: functional
# [4] = test system: Staphylococcus epidermidis; assay: Antibacterial activity against Staphylococcus epidermidis ATCC 12228 after 20 to 22 hrs by CLSI broth macro-dilution method
# Staphylococcus aureus [5] = assay: Antibacterial activity against methicillin-resistant Staphylococcus aureus clinical isolate DM21455 after 20 to 22 hrs by CLSI broth macro-dilution method; type: functional
# Enterococcus faecalis [6] = assay: Antibacterial activity against Enterococcus faecalis ATCC 29212 after 20 to 22 hrs by multipassage resistance selection method; type: functional, organism-based
# [7] = Selectivity index, ratio of HC50 for rabbit erythrocyte to MIC99 for methicillin-resistant Staphylococcus aureus DR42412; type: functional
# Staphylococcus aureus [8] = assay: Antibacterial activity against methicillin-resistant Staphylococcus aureus DM09808R obtained from eye isolate after 20 to 22 hrs by CLSI broth macro-dilution method; type: functional
# [9] = Hemolytic activity against rabbit erythrocytes after 60 mins by spectrophotometric analysis; type: ADME, cell-based, Oryctolagus cuniculus, Erythrocyte
# Staphylococcus aureus [10] = assay: Antibacterial activity against methicillin-resistant Staphylococcus aureus DM21455 assessed as reduction in viable count at 2 X MIC after 5 mins by surface-spread plate method relative to control; type: functional
# [11] = Partition coefficient, log P of the compound by HPLC analysis; type: physicochemical; conditions: octanol/water; read-out: logP
# How it was run: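 Partition coefficient measured by HPLC following OECD guidelines for the testing of chemicals.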
# [12] = Dissociation constant, pKa of the compound; type: physicochemical
# Staphylococcus aureus [13] = assay: Antimicrobial activity against in Staphylococcus aureus assessed as disruption of bacterial membrane at 10 uM by fluorescence microscopy; type: functional, organism-based
# How it was run: (§1)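 S. aureus DM4001 treated with 10 μM agent and incubated with the membrane-impermeant nucleic-acid dye SYTOX Green. Permeabilization was read as increased fluorescence intensity and confirmed by fluorescence microscopy counting green-stained cells.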
# Staphylococcus aureus [14] = assay: Antimicrobial activity against Staphylococcus aureus assessed as disruption of bacterial membrane at 10 uM by SYTOX green uptake assay; type: functional, organism-based; how it was run: as §1
# Staphylococcus aureus [15] = assay: Antibacterial activity against Staphylococcus aureus ATCC 29737 after 20 to 22 hrs by CLSI broth macro-dilution method; type: functional
# [16] = Selectivity ratio of HC50 for rabbit erythrocyte to MIC99 for methicillin-resistant Staphylococcus aureus clinical isolate DM21455; type: functional
# [17] = Selectivity index, ratio of HC50 for rabbit erythrocyte to MIC99 for methicillin-resistant Staphylococcus aureus DR68004; type: functional
# Staphylococcus aureus [18] = assay: Antimicrobial activity against Staphylococcus aureus DM4001 assessed as morphological changes by scanning electron microscopy relative to control; type: functional, organism-based
# Staphylococcus aureus [19] = assay: Antibacterial activity against Staphylococcus aureus ATCC 6538 after 20 to 22 hrs by CLSI broth macro-dilution method; type: functional
# Staphylococcus aureus [20] = assay: Antibacterial activity against vancomycin-intermediate resistant Staphylococcus aureus 10:DB6506 after 20 to 22 hrs by multipassage resistance selection method; type: functional, organism-based
# Staphylococcus aureus [21] = assay: Antibacterial activity against methicillin-resistant Staphylococcus aureus DM21595 obtained from wound isolate after 20 to 22 hrs by CLSI broth macro-dilution method; type: functional
# Enterococcus faecium = assay: Antibacterial activity against Streptococcus faecium ATCC 10541 after 20 to 22 hrs by CLSI broth macro-dilution method; type: functional
# Staphylococcus aureus [22] = assay: Antibacterial activity against methicillin-resistant Staphylococcus aureus DM21455 assessed as reduction in viable count after 5 to 10 mins by surface-spread plate method; type: functional, organism-based
# Staphylococcus aureus [23] = assay: Antibacterial activity against methicillin-resistant Staphylococcus aureus ATCC […] after 20 to 22 hrs by CLSI broth macro-dilution method; type: functional
# [24] = Selectivity index, ratio of HC50 for rabbit erythrocyte to MIC99 for Streptococcus faecium ATCC 10541; type: functional
# Mus musculus [25] = assay: Toxicity against wild type C57BL6 mouse at 25 mg/kg, iv after 24 hrs; type: organism-based; set-up: dose 25 mg/kg, route intravenous; conditions: in vivo
# How it was run: (§2)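 Mice received a single bolus injection, 25 mg/kg intravenous or 50 mg/kg intraperitoneal, with survival recorded at 24 h; 2 animals per route.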
# Staphylococcus aureus [26] = assay: Antibacterial activity against methicillin-resistant Staphylococcus aureus DR68004 obtained from blood isolate after 20 to 22 hrs by CLSI broth macro-dilution method; type: functional
# [27] = Selectivity index, ratio of HC50 for rabbit erythrocyte to MIC99 for Enterococcus faecalis ATCC 29212; type: functional
# Mus musculus [28] = assay: Toxicity against wild type C57BL6 mouse assessed as corneal opacity at 400 ug/ml administered topically 5 times a day by Slit lamp photography; type: organism-based, Cornea; conditions: in vivo, topical_or_ocular
# How it was run: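 Mouse eyes given topical drops five times per day at 400 μg/mL; cornea examined by slit lamp photography for clinical signs of toxicity and corneal opacity.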
# [29] = Selectivity index, ratio of HC50 for rabbit erythrocyte to MIC99 for methicillin-resistant Staphylococcus aureus ATCC 700669; type: functional
# Enterococcus faecalis [30] = assay: Antibacterial activity against Enterococcus faecalis ATCC 29212 after 20 to 22 hrs by CLSI broth macro-dilution method; type: functional
# [31] = Selectivity index, ratio of HC50 for rabbit erythrocyte to MIC99 for Staphylococcus aureus ATCC 29737; type: functional
# Staphylococcus aureus [32] = assay: Antibacterial activity against methicillin-resistant Staphylococcus aureus DM21455 after 20 to 22 hrs by multipassage resistance selection method; type: functional, organism-based
# Staphylococcus aureus [33] = assay: Antibacterial activity against Staphylococcus aureus ATCC 6538P after 20 to 22 hrs by CLSI broth macro-dilution method; type: functional
# [34] = Selectivity ratio of HC50 for rabbit erythrocyte to MIC99 for Staphylococcus aureus ATCC 29213; type: functional
# [35] = Toxicity against New Zealand White rabbit corneal epithelium assessed as effect on wound closure at 50 ug/ml by Slit lamp photography relative to control; type: tissue-based, Oryctolagus cuniculus, Cornea; conditions: in vivo
# How it was run: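 A 5 mm corneal epithelial abrasion was made with a sterile trephine and the epithelium removed with a mini blade. Eyes were treated with saline, vancomycin 50 μg/mL, or agent 50 μg/mL. Wound closure was tracked over time from fluorescein-stained photographs of defect size.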
# Staphylococcus aureus [36] = assay: Antibacterial activity against Staphylococcus aureus ATCC 29213 after 20 to 22 hrs by CLSI broth macro-dilution method; type: functional
# [37] = Selectivity index, ratio of HC50 for rabbit erythrocyte to MIC99 for […] ATCC 12228; type: functional
# Staphylococcus aureus [38] = assay: Antibacterial activity against methicillin-resistant Staphylococcus aureus DM21455 assessed as reduction in viable count at 4 X MIC after 10 mins by surface-spread plate method relative to control; type: functional
# [39] = Selectivity index, ratio of HC50 for rabbit erythrocyte to MIC99 for methicillin-resistant Staphylococcus aureus DM09808R; type: functional
# [40] = Selectivity index, ratio of HC50 for rabbit erythrocyte to MIC99 for Staphylococcus aureus ATCC 6538; type: functional
# Staphylococcus aureus [41] = assay: Antibacterial activity against Staphylococcus aureus ATCC 700699 at 4 X MIC after 20 to 22 hrs; type: functional, organism-based
# [42] = Selectivity index, ratio of HC50 for rabbit erythrocyte to MIC99 for methicillin-resistant Staphylococcus aureus DM21595; type: functional
# Klebsiella pneumoniae = assay: Antibacterial activity against Klebsiella pneumoniae ATCC 10031 after 20 to 22 hrs by CLSI broth macro-dilution method; type: functional
# Staphylococcus aureus [43] = assay: Antibacterial activity against methicillin-resistant Staphylococcus aureus DM21455 assessed as log reduction in CFU at 0.5 X MIC to 1 X MIC after 2 hrs by surface-spread plate method relative to control; type: functional
# [44] = Selectivity index, ratio of HC50 for rabbit erythrocyte to MIC99 for methicillin-resistant Staphylococcus aureus DB57964/04; type: functional
# [45] = Selectivity index, ratio of HC50 for rabbit erythrocyte to MIC99 for Staphylococcus aureus ATCC 6538P; type: functional
# [46] = Selectivity index, ratio of HC50 for rabbit erythrocyte to MIC99 for Staphylococcus aureus 10:DB6506; type: functional
# Mus musculus [47] = assay: Toxicity against wild type C57BL6 mouse at 50 mg/kg, ip after 24 hrs; type: organism-based; set-up: dose 50 mg/kg, route intraperitoneal; conditions: in vivo; how it was run: as §2
# Staphylococcus aureus [48] = assay: Antimicrobial activity against Staphylococcus aureus DM4001 assessed as depolarization of bacterial membrane at 12.5 ug/ml by DiSC3-5-based cytoplasmic membrane depolarization assay; type: functional, organism-based
# How it was run: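 Clinical S. aureus DM4001 was loaded with the membrane-potential dye DiSC3-5, which self-quenches in polarized membranes. Agent added at 12.5 μg/mL. Depolarization was read as the rise in fluorescence intensity (counts per second) over time.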
# Pseudomonas aeruginosa = assay: Antibacterial activity against Pseudomonas aeruginosa ATCC 27853 after 20 to 22 hrs by CLSI broth macro-dilution method; type: functional
compound,measurement,setting,value
CCN(CC)CCCCOc1cc2oc3cc(OCCCCN(CC)CC)c(OC)c(CC=C(C)C)c3c(=O)c2c(O)c1CC=C(C)C,MIC,Staphylococcus aureus [1],0.78 µg/mL
same,MIC,Staphylococcus aureus [2],0.39 µg/mL
same,MIC,Staphylococcus aureus [3],0.78 µg/mL
same,MIC,[4],0.78 µg/mL
same,MIC99,Staphylococcus aureus [5],0.39 µg/mL
same,Activity,Enterococcus faecalis [6],Active
same,Selectivity Index,[7],50.3
same,MIC,Staphylococcus aureus [8],1.56 µg/mL
same,HC50 at 1 h,[9],19.6 µM
same,Activity,Staphylococcus aureus [10],99.9%
same,logP,[11],6.72
same,pKa,[12],11
same,Activity,Staphylococcus aureus [13],Active
same,Activity,Staphylococcus aureus [14],Active
same,MIC,Staphylococcus aureus [15],1.56 µg/mL
same,Selectivity ratio,[16],50.3
same,Selectivity Index,[17],12.6
same,Activity,Staphylococcus aureus [18],Active
same,MIC,Staphylococcus aureus [19],1.56 µg/mL
same,Activity,Staphylococcus aureus [20],Active
same,MIC,Staphylococcus aureus [21],0.39 µg/mL
same,MIC,Enterococcus faecium,0.195 µg/mL
same,Activity,Staphylococcus aureus [22],Dose-dependent effect
same,MIC,Staphylococcus aureus [23],0.095 µg/mL
same,Selectivity Index,[24],100.5
same,Activity,Mus musculus [25],Non-toxic
same,MIC,Staphylococcus aureus [26],1.56 µg/mL
same,Selectivity Index,[27],25.1
same,Activity,Mus musculus [28],Non-toxic
same,Selectivity Index,[29],206.3
same,MIC,Enterococcus faecalis [30],0.78 µg/mL
same,Selectivity Index,[31],12.6
same,Activity,Staphylococcus aureus [32],Active
same,MIC,Staphylococcus aureus [33],0.78 µg/mL
same,Selectivity ratio,[34],50.3
same,Activity,[35],Non-toxic
same,MIC99,Staphylococcus aureus [36],0.39 µg/mL
same,Selectivity Index,[37],25.1
same,Activity,Staphylococcus aureus [38],99.9%
same,Selectivity Index,[39],12.6
same,Selectivity Index,[40],12.6
same,Activity,Staphylococcus aureus [41],Active
same,Selectivity Index,[42],50.3
same,MIC,Klebsiella pneumoniae,40 µg/mL
same,FC,Staphylococcus aureus [43],3
same,Selectivity Index,[44],25.1
same,Selectivity Index,[45],25.1
same,Selectivity Index,[46],25.1
same,Activity,Mus musculus [47],Non-toxic
same,Activity,Staphylococcus aureus [48],Active
same,MIC,Pseudomonas aeruginosa,50 µg/mL
